T cruzi inh – T. cruzi replication inhibition; inhibition, % (test concentration not listed); T. cruzi beta-gal in NIH3T3, luminescence, 90 h; actives 1.4% (n = 300,000);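 active = mean inhibition across valid replicates above about 55%, limit read from the data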;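 also: signal also drops with host cell toxicity which is not excluded here; 0% = plate median of DMSO wells and 100% = zero luminescence signal; higher percent means less beta-gal luminescence so fewer parasites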
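Assay system: NIH/3T3 host cells with β-galactosidase reporter T. cruzi; input: 5,000 host fibroblasts per well; compound: single 50 nL compound addition per well in DMSO; timing: ≥90 h infection period, 3 h prior cell attachment; measured by: GalScreen β-gal luminescence, detergent lysis, 60 min; evaluation: percent inhibition of parasite-derived β-gal signal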
PolyA inh – inhibitors of polyadenylation in S. cerevisiae; S. cerevisiae SKY197-pL101 polyadenylation reporter, beta-gal luminescence; efflux-impaired pdr1/pdr3 knockout yeast; score 100 = 6 SD above DMSO; activity score, % at 12 µM; actives 0.02% (n = 300,000);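 active = lowest replicate activity score at least 50, where 100 means six control SD above control mean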;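 also: yeast exposed to compound for 9 h at 30 °C; higher score means more reporter readthrough which indicates perturbed polyadenylation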
CHT inh – human CHT choline transport inhibition; B-score at 10 µM; AID 488975; Q9GZV3; CHT-expressing cells, membrane potential dye, choline response; hits give low values; actives 0.86% (n = 310,000);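 active = B-score over 3 SD under the library average, and starting fluorescence ratio not unusually high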;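 also: choline stimulus applied at its EC90 after an EC20 pre-addition; B-score computed on integrated fluorescence ratio after choline addition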
Target sequence (Q9GZV3 whole entry, looked up): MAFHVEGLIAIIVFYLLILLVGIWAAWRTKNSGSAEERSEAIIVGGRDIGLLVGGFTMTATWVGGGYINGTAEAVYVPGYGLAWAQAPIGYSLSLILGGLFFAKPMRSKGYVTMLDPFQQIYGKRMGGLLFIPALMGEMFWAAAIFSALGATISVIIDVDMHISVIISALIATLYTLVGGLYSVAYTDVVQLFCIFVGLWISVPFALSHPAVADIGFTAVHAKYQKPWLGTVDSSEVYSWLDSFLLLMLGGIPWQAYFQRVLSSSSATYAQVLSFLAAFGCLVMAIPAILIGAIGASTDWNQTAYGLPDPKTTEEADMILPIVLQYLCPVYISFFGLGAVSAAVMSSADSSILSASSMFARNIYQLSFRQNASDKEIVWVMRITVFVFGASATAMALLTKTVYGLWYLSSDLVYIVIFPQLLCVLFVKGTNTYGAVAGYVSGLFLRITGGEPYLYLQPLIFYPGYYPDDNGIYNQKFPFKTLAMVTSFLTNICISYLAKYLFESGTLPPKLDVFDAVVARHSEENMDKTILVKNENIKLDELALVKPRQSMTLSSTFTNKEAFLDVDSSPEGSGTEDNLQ
CHT allo act – allosteric activators of human choline transporter CHT; Q9GZV3; CHT-expressing cells, membrane potential dye, choline EC20; hits give high values; LV-AA mutant CHT in HEK293 cells; B-score at 10 µM; actives 0.49% (n = 310,000); AID 488977;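 active = initial fluorescence not abnormally high and integrated response B-score, plate-corrected, over 3 SD above library mean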
CHT inh conf – human CHT inhibition, confirmatory screen. shares compounds with CHT inh. CHT activity remaining % of control (hits give low values), % at 10 µM. CHT-expressing cells, choline membrane potential dye; LV-to-AA substituted CHT, HEK293 cells. actives 70% (n = 2,400). AID 493221;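 active = choline transporter activity left, mean of duplicates at 10 µM, below buffer-only control mean minus 3 SD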;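 also: depolarization triggered by choline at its EC90 following an EC20 pre-addition; 0% = hemicholinium-3 full block and 100% = buffer-only control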
HEK293 MPD ctr – CHT inhibitor counter-screen hit in parental HEK293 cells | shares compounds with CHT inh | membrane potential dye, choline response; active = decrease or increase beyond buffer ±3SD | membrane potential ratio readout (active if shifted either direction beyond buffer ±3SD; no single direction) at 10 µM | actives 4% (n = 2,400) | AID 493222;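 also: parental cells lack the transporter so any hit is non-specific; ratio is peak minus trough fluorescence over baseline after EC90 choline challenge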
* marks the source's active call; other numbers are inactive results; i = inactive; . = no result given. Only some compounds are listed: those with a hit (about 2.6% of all), similar ones and a draw of the others.

SMILES	T cruzi inh	PolyA inh	CHT inh	CHT allo act	CHT inh conf	HEK293 MPD ctr
CCC(C)C(NS(=O)(=O)c1ccc(C)cc1)C(=O)N1CCOCCOCCOCC1 (stereo not given)	8	1	i	i	.	.
O=[N+]([O-])c1nn(-c2ccc(Cl)cc2)n(O)c1=NCc1ccccc1	14	-3	i	i	.	.
O=C(CNc1cccc2ccccc12)N/N=C/c1ccc[nH]1	-17	-8	i	i	.	.
CCN1CCN(c2cc(C)c3cc(NC(=S)N4CCC5(CC4)OCCO5)ccc3n2)CC1	36	-4	-5*	i	40%*	i
Cc1cccc(C(=O)NNC2=C(C(=O)C(F)(F)F)CCC2)c1O	1	7	-7.9*	i	37%*	i
CN1CCCC(CC2Oc3ccccc3Sc3ccccc32)C1 (stereo not given)	49	9	-5.2*	i	14%*	i
CCOc1[nH]c(/N=C/c2ccco2)c(C#N)c1C#N	.	.	-5.1*	i	53%*	i
Cc1c(C)n(Cc2ccccc2)c2ncnc(NN)c12	5	1	i	i	.	.
Cc1cc(C)nc(N2N=C(CSc3ccc(Cl)cc3)CC2=O)n1	-10	1	-5*	i	42%*	i
O=C(Nc1nc2ccccc2n1CCOc1ccccc1)c1ccco1	25	-42	i	i	.	.
CCCCn1c(N)c(N(CCOC)C(=O)c2cccc(-n3cnnn3)c2)c(=O)[nH]c1=O	-1	22	i	i	.	.
CCN(CC)C(=O)c1csc(Nc2ccc(C)cc2)n1	11	.	i	i	.	.
O=C(O)c1ccc(S(=O)(=O)NCC2CCCO2)cc1 (stereo not given)	-1	-1	i	i	.	.
CC(Oc1ccccc1)C(=O)Nc1ccc(S(=O)(=O)Nc2nccs2)cc1 (stereo not given)	0	5	i	i	.	.
CCCn1c(SCc2cc(=O)oc3ccc4ccccc4c23)n[nH]c1=O	2	-1	-5.4*	i	i	i
O=C(Nc1ccccc1)N1CCCC(c2nc(-c3ccc(F)cc3)no2)C1 (stereo not given)	-5	-14	-5.9*	i	i	i
C=CCN1C(c2cccc(C(F)(F)F)c2)=CS/C1=C(/C#N)c1nnc(N2CCOCC2)n1-c1ccccc1	22	5	-6*	i	i	i
CCOc1cccc2sc(=NC(=O)CCS(=O)(=O)c3ccc(F)cc3)n(C)c12	11	-26	i	i	.	.
CCOC(=O)N1CCN(C(=O)CCCn2c(=O)[nH]c3ccccc3c2=O)CC1	-3	-7	-5.9*	i	5.0%*	i
CN1CCN(c2ncc(CN3C(=O)c4ccccc4C3=O)s2)CC1	-12	16	-5.3*	i	57%*	i
Clc1cccc(Cl)c1CNCCCSc1ncccn1	31	-8	i	i	.	.
CCCCOc1cccc(C(=O)N(Cc2ccccc2)C2CCS(=O)(=O)C2)c1 (stereo not given)	8	2	i	i	.	.
Cc1cc(C)c2nc(N3CCCN(C(=O)c4cnccn4)CC3)c(C#N)cc2c1	3	-10	-5.2*	i	38%*	i
Clc1cccc(-c2csc(Nc3cccnc3)n2)c1	41	0	i	i	.	.
Cc1cc(NS(=O)(=O)c2ccc(NC(=O)Cc3ccccc3)cc2)nc(C)n1	-13	9	i	i	.	.
SMILES	T cruzi inh	PolyA inh	CHT inh	CHT allo act	CHT inh conf	HEK293 MPD ctr
O=C(Nc1ccc(C2=NCCN2)cc1)c1ccc(Cl)c(C(=O)Nc2ccc(C3=NCCN3)cc2)c1	-5	-13	i	i	.	.
Cc1ccn2cc(-c3ccc(Br)cc3)nc2c1	4	4	i	i	.	.
Cn1c2c(c(=O)c3ccccc31)CCCC2	-4	-17	-9*	i	3.9%*	i
COc1ccc2[nH]c(C(=O)N3CCN(Cc4ccccc4)CC3)cc2c1OC	-15	-3	i	i	.	.
COc1ccc(C(=O)OCC2CC(c3ccccc3)=NO2)cc1OC (stereo not given)	3	-13	i	i	.	.
Cc1ccc(-n2c(O)c(/C=N/Nc3ccc(S(=O)(=O)N4CCOCC4)cc3[N+](=O)[O-])c3ccccc3c2=O)c(C)c1	5	-2	-5.1*	i	27%*	i
COC(=O)COc1ccc(S(=O)(=O)N2CCN(c3ccccc3F)CC2)cc1	-4	12	-5.2*	i	i	i
COc1ccc(-c2noc(N3CCC(C(=O)Nc4ccc(OC)cc4OC)CC3)n2)cc1	19	5	-6.6*	i	i	i
CC(=O)N/N=C/c1cc(C)n(-c2ccc(Br)cc2)c1C	12	-10	i	i	.	.
CCN(C(=O)C1CCCN1S(=O)(=O)c1ccc2c(c1)n(C)c(=O)c(=O)n2C)c1ccccc1 (stereo not given)	-13	-7	i	i	.	.
CCCN(CC(=O)Nc1ccc(F)c(F)c1F)C(=O)Cn1c(=O)cnc2ccccc21	0	20	-11*	i	8.6%*	i
CCOC(=O)CSc1nc(C)cc(C)c1C#N	-11	-5	i	i	.	.
COc1cc(Cl)ccc1OCc1cc(C(=O)N(C)C2CC(C)(C)NC(C)(C)C2)no1	23	-2	i	i	.	.
CC(=O)OCCCCCCCCCCC[N+]1(C)CCCCC1	11	.	-8.3*	i	27%*	i
CC(C)N(C)CCOC(=O)C1COc2ccccc2O1 (stereo not given)	5	15	-6*	i	7.5%*	i
CC1(OC(=O)CCc2ccccc2)C(=O)C=C2C=C3CCCN3C=C2C1=O (stereo not given)	12	12	i	i	.	.
COc1ccc(CNS(=O)(=O)c2ccc3c(c2)CC(C)N3C(=O)C2CC2)cc1 (stereo not given)	7	1	-5*	i	i	i
Cc1ccc(NC(=S)NNC(=O)c2cccc([N+](=O)[O-])c2)cc1Cl	-28	-8	-5.7*	i	54%*	i
COc1cccc(/C=C/c2ccncc2)c1OC	49	-8	i	i	.	.
Cc1ccc(NC(=S)Nc2cccc3cnccc23)cc1C	18	-18	-5.9*	i	54%*	i
OC1CCCN(c2c3c(nc4cc(-c5cccc(F)c5)nn24)CCCC3)C1 (stereo not given)	31	-32	-5.2*	i	i	i
Cc1cc(C)c(Cn2c3ccccc3c3cnn(CC(=O)NCCN4CCOCC4)c(=O)c32)c(C)c1	-3	6	-12*	i	15%*	i
